# According to ChEMBL document CHEMBL5579803, “α-Amino bisphosphonate triazoles serve as GGDPS inhibitors” (Bioorg Med Chem Lett, 2024):
# Activity calls are given as the source filed them.
# What was measured:
# [1] = biological target: T1, Geranylgeranyl pyrophosphate synthase (Homo sapiens, UniProt O95749); assay: Inhibition of GGDPS (unknown origin) using recombinant enzyme by enzyme assay
# T1 sequence (O95749 whole entry): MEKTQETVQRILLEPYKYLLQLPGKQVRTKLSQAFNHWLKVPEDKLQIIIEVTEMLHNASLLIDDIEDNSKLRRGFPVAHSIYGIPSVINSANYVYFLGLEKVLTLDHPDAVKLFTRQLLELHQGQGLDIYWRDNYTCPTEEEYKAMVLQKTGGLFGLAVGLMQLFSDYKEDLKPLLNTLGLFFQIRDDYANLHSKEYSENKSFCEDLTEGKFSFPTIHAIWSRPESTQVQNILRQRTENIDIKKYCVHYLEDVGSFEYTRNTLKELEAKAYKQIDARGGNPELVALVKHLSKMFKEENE
# [2] = biological target: T2, Geranylgeranyl pyrophosphate synthase (Homo sapiens) (UniProt O95749); assay: Inhibition of GGDPS (unknown origin) using uRAP1a as substrate in RPMI-8226 cells by measuring lowest effective concentration by measuring unmodified Rap1a by immunoblot based ELISA analysis; type: cell-based
# T2 sequence (whole entry): T1 sequence (O95749 whole entry)
# How it was run: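 Lowest effective concentration in RPMI-8226 cells after 48 h exposure. It is defined as the lowest level giving both a visible unprenylated Rap1a band on immunoblot (β-tubulin loading control) and a statistically significant rise (p<0.05, t-test vs untreated cells) in intracellular lambda light chain by ELISA. Based on n=3 independent experiments.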
# [3] = biological target: T2, Geranylgeranyl pyrophosphate synthase (Homo sapiens); assay: Inhibition of GGDPS (unknown origin) using uRAP1a as substrate in RPMI-8226 cells assessed as disruption of geranylgeranylation by measuring unmodified Rap1a at […] incubated for 48 hrs by immunoblot analysis; type: cell-based; conditions: dose 0.25 µM
# [4] = biological target: T2, Geranylgeranyl pyrophosphate synthase (Homo sapiens); assay: Inhibition of GGDPS (unknown origin) using uRAP1a as substrate in RPMI-8226 cells assessed as disruption of geranylgeranylation by measuring unmodified Rap1a at 0.5 uM incubated for 48 hrs by immunoblot analysis; type: cell-based
# How it was run: (§1)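 RPMI-8226 myeloma cells exposed 48 h to varying test concentrations, with lovastatin (10 μM) as positive control. Lysates were immunoblotted with an antibody that recognises only unprenylated Rap1a, with β-tubulin as loading control. Gels are representative of three independent studies.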
# [5] = biological target: T2, Geranylgeranyl pyrophosphate synthase (Homo sapiens); assay: Inhibition of GGDPS (unknown origin) using uRAP1a as substrate in RPMI-8226 cells assessed as disruption of geranylgeranylation by measuring unmodified Rap1a at 10 uM incubated for 48 hrs by immunoblot analysis; type: cell-based
# How it was run: as §1
Structure (SMILES),IC50 [1],MEC [2],inhibition [3],inhibition [4],inhibition [5]
CC(C)=CCC/C(C)=C\CCn1cc(CC(N)(P(=O)(O)O)P(=O)(O)O)nn1,0.0494 µM,0.25 µM,–,–,–
CC(C)=CCC/C(C)=C/CCn1cc(CC(N)(P(=O)(O)O)P(=O)(O)O)nn1,0.0521 µM,1 µM,–,–,–
CC(C)=CCC/C(C)=C/CCn1cc(CC(P(=O)(O)O)P(=O)(O)O)nn1,–,0.03 µM,–,–,–

# Other lines, results leading:
IC50 [1],MEC [2],inhibition [3],inhibition [4],inhibition [5],Structure (SMILES)
0.27 µM,0.25 µM,Active,–,–,CC(C)=CCC/C(C)=C\Cn1cc(CC(N)(P(=O)(O)O)P(=O)(O)O)nn1
3.76 µM,0.5 µM,–,Active,–,CC(C)=CCCC(C)=CCn1cc(CC(N)(P(=O)(O)O)P(=O)(O)O)nn1
> 100 µM,–,–,–,inactive,CC(C)=CCC/C(C)=C/Cn1cc(CC(N)(P(=O)(O)O)P(=O)(O)O)nn1
